In ChEMBL document CHEMBL4354828, “Discovery of Taniborbactam (VNRX-5133): A Broad-Spectrum Serine- and Metallo-β-lactamase Inhibitor for Carbapenem-Resistant Bacterial Infections” (J Med Chem, 2020):
In brackets after ≈: the same amount, converted by molar mass.

Key:
[1] = Inhibition of bacterial NDM-1 using cefepime as substrate preincubated for 15 mins followed by susbtrate addition and measured after 10 mins by spectrophotometric method; set-up: species or system Bacteria
[2] = Inhibition of bacterial OXA-48 using nitrocefin as substrate preincubated for 15 mins followed by susbtrate addition and measured after 10 mins by spectrophotometric method; set-up: species or system Bacteria
[3] = Inhibition of bacterial CTX-M-15 using cefotaxime as substrate preincubated for 15 mins followed by susbtrate addition and measured after 10 mins by spectrophotometric method; set-up: species or system Bacteria
[4] = Inhibition of bacterial CMY-2 using nitrocefin as substrate preincubated for 15 mins followed by susbtrate addition and measured after 10 mins by spectrophotometric method; set-up: species or system Bacteria
[5] = Inhibition of bacterial OXA-1 using nitrocefin as substrate preincubated for 15 mins followed by susbtrate addition and measured after 10 mins by spectrophotometric method; set-up: species or system Bacteria
[6] = Inhibition of bacterial KPC-2 using imipenem as substrate preincubated for 15 mins followed by susbtrate addition and measured after 10 mins by spectrophotometric method; set-up: species or system Bacteria
[7] = Inhibition of bacterial VIM-2 using nitrocefin as substrate preincubated for 15 mins followed by susbtrate addition and measured after 10 mins by spectrophotometric method; set-up: species or system Bacteria
In short: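 Purified β-lactamase inhibition. IC50 values are the average of duplicates unless otherwise indicated.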

[8] = Inhibition of bacterial IMP-1 using nitrocefin as substrate preincubated for 15 mins followed by susbtrate addition and measured after 10 mins by spectrophotometric method; set-up: species or system Bacteria
[9] = system: Escherichia coli; assay: Inhibition of NDM in Escherichia coli CDC-0452 assessed as meropenem antibacterial activity at 4 ug/ml after 16 to 20 hrs by CLSI-based microbroth dilution method (reference value: […] ug/ml)
[10] = Inhibition of bacterial AmpC using nitrocefin as substrate preincubated for 15 mins followed by susbtrate addition and measured after 10 mins by spectrophotometric method; set-up: species or system Bacteria
[11] = system: Klebsiella pneumoniae; assay: Inhibition of OXA-232/OXA-9/TEM-1A/CTX-M-15/OXA-1 in Klebsiella pneumoniae CDC-0066 assessed as cefepime antibacterial activity at 8 ug/ml after 16 to 20 hrs by CLSI-based microbroth dilution method (Rvb > […] ug/ml)
[12] = system: Klebsiella pneumoniae; assay: Inhibition of VIM-27/CTX-M-15/SHV-11/OXA-1 in Klebsiella pneumoniae CDC-0040 assessed as meropenem antibacterial activity at 4 ug/ml after 16 to 20 hrs by CLSI-based microbroth dilution method
[13] = system: Klebsiella pneumoniae ATCC BAA-1705; assay: Inhibition of KPC-2 in Klebsiella pneumoniae ATCC BAA 1705 assessed as piperacillin antibacterial activity at 16 ug/ml after 16 to 20 hrs by CLSI-based microbroth dilution method (Rvb > […] ug/ml)
[14] = system: Escherichia coli; assay: Inhibition of NDM-1/CMY-6/OXA-1 in Escherichia coli CDC-0055 assessed as meropenem antibacterial activity at 4 ug/ml after 16 to 20 hrs by CLSI-based microbroth dilution method (reference value: […] ug/ml)
[15] = system: Klebsiella pneumoniae; assay: Inhibition of KPC-2/SHV12/TEM-1 in Klebsiella pneumoniae CDC-0361 assessed as piperacillin antibacterial activity at 16 ug/ml after 16 to 20 hrs by CLSI-based microbroth dilution method (Rvb > […] ug/ml)
[16] = system: Escherichia coli; assay: Inhibition of NDM in Escherichia coli CDC-0452 assessed as piperacillin antibacterial activity at 16 ug/ml after 16 to 20 hrs by CLSI-based microbroth dilution method (Rvb > […] ug/ml)
[17] = system: Klebsiella pneumoniae; assay: Inhibition of KPC-2/SHV12/TEM-1 in Klebsiella pneumoniae CDC-0361 assessed as meropenem antibacterial activity at 4 ug/ml after 16 to 20 hrs by CLSI-based microbroth dilution method (reference value: […] ug/ml)
[18] = system: Pseudomonas aeruginosa; assay: Inhibition of KPC-2/PDC-42 in Pseudomonas aeruginosa CDC-0356 assessed as cefepime antibacterial activity at 8 ug/ml after 16 to 20 hrs by CLSI-based microbroth dilution method (Rvb > […] ug/ml)
[19] = system: Klebsiella pneumoniae; assay: Inhibition of OXA-232/OXA-9/TEM-1A/CTX-M-15/OXA-1 in Klebsiella pneumoniae CDC-0066 assessed as piperacillin antibacterial activity at 16 ug/ml after 16 to 20 hrs by CLSI-based microbroth dilution method (Rvb > […] ug/ml)
[20] = Inhibition of bacterial SHV-5 using cefotaxime as substrate preincubated for 15 mins followed by susbtrate addition and measured after 10 mins by spectrophotometric method; set-up: species or system Bacteria
[21] = system: Klebsiella pneumoniae; assay: Inhibition of KPC-2/SHV12/TEM-1 in Klebsiella pneumoniae CDC-0361 assessed as cefepime antibacterial activity at 8 ug/ml after 16 to 20 hrs by CLSI-based microbroth dilution method (reference value: […] ug/ml)
[22] = system: Escherichia coli; assay: Inhibition of NDM-1/CMY-6/OXA-1 in Escherichia coli CDC-0055 assessed as cefepime antibacterial activity at 8 ug/ml after 16 to 20 hrs by CLSI-based microbroth dilution method
In short: (§1)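 MDR β-lactamase-producing Gram-negative clinical isolates. […] MIC was reported as the inhibitor concentration that restores the partner's antibacterial activity.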

[23] = system: Pseudomonas aeruginosa; assay: Inhibition of VIM in Pseudomonas aeruginosa CDC-0457 assessed as meropenem antibacterial activity at 4 ug/ml after 16 to 20 hrs by CLSI-based microbroth dilution method
[24] = system: Klebsiella pneumoniae; assay: Inhibition of OXA-232/OXA-9/TEM-1A/CTX-M-15/OXA-1 in Klebsiella pneumoniae CDC-0066 assessed as meropenem antibacterial activity at 4 ug/ml after 16 to 20 hrs by CLSI-based microbroth dilution method (reference value: […] ug/ml)
[25] = system: Escherichia coli; assay: Inhibition of NDM in Escherichia coli CDC-0452 assessed as cefepime antibacterial activity after 16 to 20 hrs by CLSI-based microbroth dilution method (reference value: […] ug/ml)
[26] = system: Pseudomonas aeruginosa; assay: Inhibition of VIM in Pseudomonas aeruginosa CDC-0457 assessed as cefepime antibacterial activity at 8 ug/ml after 16 to 20 hrs by CLSI-based microbroth dilution method
[27] = system: Klebsiella pneumoniae ATCC BAA-1705; assay: Inhibition of KPC-2 in Klebsiella pneumoniae ATCC BAA 1705 assessed as meropenem antibacterial activity at 4 ug/ml after 16 to 20 hrs by CLSI-based microbroth dilution method (reference value: […] ug/ml)
[28] = system: Klebsiella pneumoniae; assay: Inhibition of VIM-27/CTX-M-15/SHV-11/OXA-1 in Klebsiella pneumoniae CDC-0040 assessed as cefepime antibacterial activity at 8 ug/ml after 16 to 20 hrs by CLSI-based microbroth dilution method
[29] = system: Klebsiella pneumoniae; assay: Inhibition of VIM-27/CTX-M-15/SHV-11/OXA-1 in Klebsiella pneumoniae CDC-0040 assessed as piperacillin antibacterial activity at 16 ug/ml after 16 to 20 hrs by CLSI-based microbroth dilution method
[30] = system: Escherichia coli; assay: Inhibition of NDM-1/CMY-6/OXA-1 in Escherichia coli CDC-0055 assessed as piperacillin antibacterial activity at 16 ug/ml after 16 to 20 hrs by CLSI-based microbroth dilution method; in short: as §1
[31] = system: Pseudomonas aeruginosa; assay: Inhibition of VIM in Pseudomonas aeruginosa CDC-0457 assessed as piperacillin antibacterial activity at 16 ug/ml after 16 to 20 hrs by CLSI-based microbroth dilution method
[32] = system: Pseudomonas aeruginosa; assay: Inhibition of KPC-2/PDC-42 in Pseudomonas aeruginosa CDC-0356 assessed as meropenem antibacterial activity at 4 ug/ml after 16 to 20 hrs by CLSI-based microbroth dilution method (reference value: […] ug/ml)
[33] = system: Pseudomonas aeruginosa; assay: Inhibition of KPC-2/PDC-42 in Pseudomonas aeruginosa CDC-0356 assessed as piperacillin antibacterial activity at 16 ug/ml after 16 to 20 hrs by CLSI-based microbroth dilution method (Rvb > […] ug/ml)
[34] = system: Klebsiella pneumoniae; assay: Inhibition of KPC-2 in Klebsiella pneumoniae assessed as meropenem antibacterial activity at 4 ug/ml after 16 to 20 hrs by CLSI-based microbroth dilution method (Rvb >= […] ug/ml)
[35] = target: Beta-lactamase VIM-2 (Pseudomonas aeruginosa) (UniProt Q9K2N0); assay: Inhibition of VIM-2 in Pseudomonas aeruginosa assessed as meropenem antibacterial activity at 4 ug/ml after 16 to 20 hrs by CLSI-based microbroth dilution method (Rvb >= […] ug/ml)
[36] = system: Klebsiella pneumoniae; assay: Inhibition of VIM-4 in Klebsiella pneumoniae assessed as meropenem antibacterial activity at 4 ug/ml after 16 to 20 hrs by CLSI-based microbroth dilution method (Rvb >= […] ug/ml)
[37] = system: Klebsiella pneumoniae ATCC BAA-1705; assay: Inhibition of KPC-2 in Klebsiella pneumoniae ATCC BAA 1705 assessed as cefepime antibacterial activity at 8 ug/ml after 16 to 20 hrs by CLSI-based microbroth dilution method; in short: as §1
[38] = system: Klebsiella pneumoniae; assay: Inhibition of OXA-48 in Klebsiella pneumoniae assessed as meropenem antibacterial activity at 4 ug/ml after 16 to 20 hrs by CLSI-based microbroth dilution method (Rvb >= […] ug/ml)

Row | Structure (SMILES) | IC50 [1] [nM] | IC50 [2] [nM] | IC50 [3] [nM] | IC50 [4] [nM] | IC50 [5] [nM] | IC50 [6] [nM] | IC50 [7] [nM] | IC50 [8] [nM] | MIC [9] [µg/mL] | IC50 [10] [nM] | MIC [11] [µg/mL] | MIC [12] [µg/mL] | MIC [13] [µg/mL] | MIC [14] [µg/mL] | MIC [15] [µg/mL] | MIC [16] [µg/mL] | MIC [17] [µg/mL] | MIC [18] [µg/mL] | MIC [19] [µg/mL] | MIC [21] [µg/mL] | also measured
1 | O=C(O)[C@H]1/C(=C/CO)O[C@@H]2CC(=O)N21 [CLAVULANIC ACID] | > 100000 | 30000 | 40 | > 100000 | 120 | 1800 | > 100000 | > 100000 |  |  |  |  |  |  |  |  |  |  |  |  | 
2 | O=C(O)C[C@@H]1CC[C@H](NC(=O)Cc2cccs2)B(O)O1 [VABORBACTAM] | > 100000 | 38800 | 420 | 220 | 7900 | 100 | > 100000 | > 100000 | > 16 | 90 | > 16 | > 16 | > 16 | > 16 | > 16 | > 16 | 0.06 (≈ 0.202 µM) | > 16 | > 16 | > 16 | IC50 [20]: 440 nM; MIC [22]: > 16 µg/mL; MIC [23]: > 16 µg/mL; MIC [24]: > 16 µg/mL; MIC [25]: > 16 µg/mL; MIC [26]: > 16 µg/mL; MIC [27]: 0.03 µg/mL (≈ 0.101 µM); MIC [28]: > 16 µg/mL; MIC [29]: > 16 µg/mL; MIC [30]: > 16 µg/mL; MIC [31]: > 16 µg/mL; MIC [32]: 8 µg/mL (≈ 26.9 µM); MIC [33]: > 16 µg/mL
3 | N[C@H]1CC[C@H](CC(=O)N[C@H]2Cc3cccc(C(=O)O)c3OB2O)CC1 |  | 2240 |  |  |  | 30 | 150 |  | 8 (≈ 23.1 µM) | 30 | 4 (≈ 11.6 µM) | > 16 | 4 (≈ 11.6 µM) | 8 (≈ 23.1 µM) | 2 (≈ 5.78 µM) | > 16 | 0.015 (≈ 0.0433 µM) | 4 (≈ 11.6 µM) | > 16 | 0.015 (≈ 0.0433 µM) | MIC [34]: 2 µg/mL (≈ 5.78 µM); MIC [22]: > 16 µg/mL; MIC [23]: > 16 µg/mL; MIC [24]: 8 µg/mL (≈ 23.1 µM); MIC [25]: 4 µg/mL (≈ 11.6 µM); MIC [35]: 2 µg/mL (≈ 5.78 µM); MIC [26]: 2 µg/mL (≈ 5.78 µM); MIC [36]: 2 µg/mL (≈ 5.78 µM); MIC [37]: 0.125 µg/mL (≈ 0.361 µM); MIC [38]: 2 µg/mL (≈ 5.78 µM); MIC [27]: 0.015 µg/mL (≈ 0.0433 µM); MIC [28]: > 16 µg/mL; MIC [29]: > 16 µg/mL; MIC [30]: > 16 µg/mL; MIC [31]: > 16 µg/mL; MIC [32]: 4 µg/mL (≈ 11.6 µM); MIC [33]: 4 µg/mL (≈ 11.6 µM)
